CHOP inh = inhibitors of CHOP promoter induction, primary screen, cell-based, unfolded protein response, luciferase reporter; CHO-K1 CHOP-promoter luciferase, tunicamycin-induced, 15-18 h; inhibition, % at 10 µM; hit rate 3.8% among 220,000; AID 2732, 2010;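 active means compounds that reduced the stress-induced luciferase reporter signal by more than about 70% of percent inhibition, limit read from the data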;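 further: 0% = tunicamycin plus vehicle and 100% = wells without tunicamycin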
Beta cell apopt = inhibitors of cytokine-induced beta cell apoptosis, primary screen, luminescence. AID 435005, 2010. hit rate 0.8% among 300,000. INS-1E cytokine-induced death, ATP luminescence, 48 h; percent of positive-control rescue, neutral wells zero. protection from apoptosis, % (concentration not given with the values);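 active means Every replicate reaches about 75%, or at least half do and their mean reaches it too, limit read from the data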;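 further: 0% = cytokine-treated negative control wells and 100% = positive control rescue; higher means more ATP so stronger rescue from cytokine killing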
T cruzi inh = inhibitors of intracellular T. cruzi growth, primary screen, luminescence, NIH3T3 host cells; T. cruzi beta-gal in NIH3T3, 90 h; hit rate 1.4% among 300,000; AID 1885, 2009; inhibition, % (concentration not given with the values);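 active means mean inhibition across valid replicates above about 55%, limit read from the data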;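 further: signal also drops with host cell toxicity which is not excluded here; 0% = plate median of DMSO wells and 100% = zero luminescence signal; higher percent means less beta-gal luminescence so fewer parasites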
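Assay system: NIH/3T3 fibroblasts plus reporter T. cruzi. Amount: NIH/3T3 cells, 5,000 per well. Buffer or medium: DMEM, 2% fetal bovine serum. Doses: compound pinned at 50 nL/well, DMSO. Schedule: ≥90 h infection period, 3 h prior cell attachment. Signal: luminescent β-galactosidase signal after 60 min lysis. Read-out: parasite load inhibition, %.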
NR3A LBD binder = binders of NR3A ligand-binding domain, primary screen, biophysical, differential scanning fluorimetry, uHTS. Glutamate receptor ionotropic, NMDA 3A (GRIN3A) ligand-binding domain. AID 1259313, 2017. NR3A LBD differential scanning fluorimetry, Tm shift; 0% = protein alone, 100% = glycine-bound protein. Tm shift relative to glycine control, % at 25 µM. hit rate 2.5% among 340,000;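 active means melting temperature shift of at least 10% of the positive control shift, at one fixed dose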
PREPL inh = PREPL enzyme inhibitors, primary screen, biochemical, fluorescence polarization. Prolyl endopeptidase-like (Homo sapiens), Q4J6C6. recombinant PREPL, fluorescence polarization activity-based probe. inhibition, % at 5.96 µM. hit rate 0.68% among 320,000; in the data active means inhibition above about 43%;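 further: 0% = enzyme with DMSO and 100% = wells lacking enzyme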
Target sequence (Q4J6C6 whole entry, looked up): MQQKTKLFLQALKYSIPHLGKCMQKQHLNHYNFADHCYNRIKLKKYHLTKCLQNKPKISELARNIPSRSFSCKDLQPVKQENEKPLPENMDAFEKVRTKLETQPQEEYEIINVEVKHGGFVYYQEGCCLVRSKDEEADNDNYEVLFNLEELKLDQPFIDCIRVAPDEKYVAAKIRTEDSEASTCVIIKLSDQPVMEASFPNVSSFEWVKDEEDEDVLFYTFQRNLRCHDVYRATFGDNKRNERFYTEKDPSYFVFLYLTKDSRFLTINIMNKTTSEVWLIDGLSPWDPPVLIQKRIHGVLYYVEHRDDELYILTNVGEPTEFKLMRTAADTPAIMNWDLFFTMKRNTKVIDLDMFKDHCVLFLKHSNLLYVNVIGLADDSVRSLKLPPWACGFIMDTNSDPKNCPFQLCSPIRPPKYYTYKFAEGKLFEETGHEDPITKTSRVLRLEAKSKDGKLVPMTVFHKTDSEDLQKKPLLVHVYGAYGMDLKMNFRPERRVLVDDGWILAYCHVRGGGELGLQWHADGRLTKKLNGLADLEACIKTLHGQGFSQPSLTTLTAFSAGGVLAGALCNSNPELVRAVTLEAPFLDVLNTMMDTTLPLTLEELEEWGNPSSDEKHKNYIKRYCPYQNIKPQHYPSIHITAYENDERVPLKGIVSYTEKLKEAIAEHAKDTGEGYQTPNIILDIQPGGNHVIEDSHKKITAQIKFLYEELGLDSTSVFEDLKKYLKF
CSC inhib = cancer stem cell viability inhibitors, primary screen, luminescence | cancer stem cell-like cells viability | inhibition, % at 7.5 µM | hit rate 1.1% among 300,000 | AID 2717, 2010; in the data active means inhibition above about 75%; tested in HMLE shEcad cells
* hit, by the source's call. In the library only some 6.7% were active in any assay of this set; here they are far more common.

Screening COc1ccc(C)cc1NC(=O)c1ccc([N+](=O)[O-])cc1[N+](=O)[O-] returned CHOP inh 15, Beta cell apopt 5, T cruzi inh 71*, NR3A LBD binder 0, PREPL inh -5 and CSC inhib 5.
O=C(Nc1ccc(S(=O)(=O)N2CCCC2)cc1)c1c(F)cccc1F was read as Beta cell apopt 3, T cruzi inh -13, NR3A LBD binder 4, PREPL inh 13 and CSC inhib 11.
`O=C(N/N=C/c1ccc[nH]1)c1c[nH]c2ccccc12` gave T cruzi inh -4 and NR3A LBD binder 32*.
`CCOC(=O)C1=C(COc2ccc(C)cc2)NC(=O)NC1c1cc(C)ccc1C` (centres undefined) gave CHOP inh 90*, Beta cell apopt 1, T cruzi inh -14, NR3A LBD binder 1, PREPL inh -6 and CSC inhib -1.
Screening CCC(C(=O)O)n1c(C(F)(F)F)nc2ccccc21 (centres undefined) returned CHOP inh -105, Beta cell apopt -6, T cruzi inh 3, NR3A LBD binder 12*, PREPL inh 10 and CSC inhib 8.
Screening O=C(Nc1ccc(N2CCOCC2)c(Cl)c1)c1ccccc1Cl returned CHOP inh 2, Beta cell apopt -1, T cruzi inh 10, NR3A LBD binder 19* and PREPL inh 3.
COc1ccc(N(CC(=O)Nc2ccccc2OC)S(=O)(=O)c2ccc(NC(C)=O)cc2)cc1 was read as Beta cell apopt 16, T cruzi inh -5, NR3A LBD binder -7, PREPL inh 14 and CSC inhib 63.
Screening CC(NC(=O)CNC(=S)N(Cc1ccccc1)Cc1cccnc1)c1ccccc1 (centres undefined) returned CHOP inh 7, Beta cell apopt -2, T cruzi inh 55*, NR3A LBD binder -1, PREPL inh -8 and CSC inhib -2.
For CN1CCN(NS(=O)(=O)c2ccc(Cl)cc2)CC1 the results were Beta cell apopt 0, T cruzi inh -8, NR3A LBD binder 2 and PREPL inh 10.
CCC1C(=O)CC(c2ccccc2)NC1c1ccccc1 (centres undefined) was read as CHOP inh 18, Beta cell apopt -4, T cruzi inh -19, NR3A LBD binder 0, PREPL inh -3 and CSC inhib 10.
O=C(CCc1ccc(O)cc1)c1c(O)cc(O)cc1O[C@@H]1O[C@H](CO)[C@@H](O)[C@H](O)[C@H]1O was read as T cruzi inh 0, NR3A LBD binder 1, PREPL inh 0 and CSC inhib -9.
Screening COc1cc(NC(=O)Cn2cnc3c(NCc4ccccc4)ncnc32)cc(OC)c1OC returned NR3A LBD binder 1.
Screening C=CCNC(=O)C1CC(=O)N(c2ccc(OCC(=O)Nc3ccc(Cl)cc3)cc2)C1 (centres undefined) returned T cruzi inh -3, NR3A LBD binder 0, PREPL inh -11 and CSC inhib 1.
`COc1ccccc1N1CCN(Cc2cc(Br)c(O)c3ncccc23)CC1` gave Beta cell apopt 102*, T cruzi inh 59*, NR3A LBD binder -7, PREPL inh 5 and CSC inhib 77*.
CCOC(=O)c1nn(-c2ccc(OCC)cc2)c2nc(-c3ccco3)c(C#N)c(=O)n12 was read as CHOP inh 42, Beta cell apopt 11, T cruzi inh 21, NR3A LBD binder -6, PREPL inh 4 and CSC inhib -5.
For O=C(CSc1nnc(SCc2ccccc2Cl)s1)N/N=C/c1c[nH]c2ccccc12 the results were CHOP inh 53, Beta cell apopt 10, T cruzi inh -4, NR3A LBD binder 26*, PREPL inh 7 and CSC inhib 2.
COc1cccc(/C=N/NC(=O)c2cc(-c3cccn3C)n[nH]2)c1O was read as CHOP inh 58, Beta cell apopt 26, T cruzi inh 3, NR3A LBD binder 7, PREPL inh 27 and CSC inhib 87*.
For O=C(O)C1C2C=CC3(CN(c4cccc(C(F)(F)F)c4)C(=O)C13)O2 (centres undefined) the results were CHOP inh 23, Beta cell apopt -4, T cruzi inh -23, NR3A LBD binder 11*, PREPL inh -1 and CSC inhib -7.
O=C(OCN1C(=O)c2ccccc2C1=O)c1cccc(OC(F)F)c1 was read as Beta cell apopt -7, T cruzi inh -8, NR3A LBD binder 0, PREPL inh -3 and CSC inhib -5.
For CCCCCCSc1ccc([C@@H]2[C@@H]3C(=O)N(C)C(=O)[C@@H]3[C@]3(C(=O)OC)CCCCN23)cc1OC the results were Beta cell apopt 9, T cruzi inh 11, NR3A LBD binder -8, PREPL inh -3 and CSC inhib 105*.
O=C(COC(=O)c1cc(Cl)nc2ccccc12)c1ccc(Cl)cc1 was read as CHOP inh -2, Beta cell apopt -25, T cruzi inh -3, NR3A LBD binder -10, PREPL inh 13 and CSC inhib -9.
Screening COc1ccc(C(=O)N2CCCC(CCC(=O)NCc3ccc(F)c(F)c3)C2)cc1F (centres undefined) returned CHOP inh 43, Beta cell apopt 7, T cruzi inh 4, NR3A LBD binder -3, PREPL inh -3 and CSC inhib -8.
`N#Cc1c(N)sc2c1CCN(CCc1ccccc1)C2` gave CHOP inh 39, Beta cell apopt 6, T cruzi inh 4, NR3A LBD binder 3, PREPL inh 31 and CSC inhib -2.
Screening CC(C)(C)c1ccc(C(=O)CCC(=O)NCc2ccccc2)cc1 returned Beta cell apopt -4, NR3A LBD binder 0 and PREPL inh 0.
For O=C(O)/C=C/c1ccc([N+](=O)[O-])o1 the results were CHOP inh 27, Beta cell apopt 3, T cruzi inh 31, NR3A LBD binder -1, PREPL inh -4 and CSC inhib -24.
NNC(=O)Cn1c(COc2ccc(Cl)cc2)nc2ccccc21 was read as CHOP inh -23, Beta cell apopt 4, T cruzi inh -13, NR3A LBD binder -3, PREPL inh -6 and CSC inhib 7.
`CSCCC(NS(=O)(=O)c1ccccc1F)C(=O)OCc1ccccc1Cl` (centres undefined) gave CHOP inh 17, Beta cell apopt 4, T cruzi inh -17, NR3A LBD binder 20*, PREPL inh -18 and CSC inhib -4.
COc1ccc(-n2c(-c3ccc(Br)cc3)n[nH]c2=S)cc1 was read as Beta cell apopt 0, T cruzi inh -2, NR3A LBD binder 1, PREPL inh 1 and CSC inhib 3.
